Measurements: ChEMBL document CHEMBL4368909, “Identification of Dihydrofuro[3,4- d]pyrimidine Derivatives as Novel HIV-1 Non-Nucleoside Reverse Transcriptase Inhibitors with Promising Antiviral Activities and Desirable Physicochemical Properties” (J Med Chem, 2019)
pEC50, pIC50: −log10 of the molar value. Converted amounts (≈) assume the structure as drawn.

Experiments:
[1] = test system: Human immunodeficiency virus 1; test: Antiviral activity against HIV1 harboring reverse transcriptase Y181C mutant infected in human MT4 cells assessed as reduction in virus-induced cytopathic effect after 5 days by MTT assay; assay type: functional, organism-based; details: Human immunodeficiency virus 1, MT4, 120 h
[2] = Sub-acute toxicity in Kunming mouse assessed as alveolar hemorrhage at 50 mg/kg/day, po administered for 2 weeks by hematoxylin and eosin staining-based assay; assay type: organism-based; details: in vivo, 336 h
Procedure, shortened: (§1)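 Mice were dosed orally at 50 mg/kg/day for 2 weeks and observed for behavioural abnormalities during treatment. Organs were then examined by hematoxylin–eosin staining.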

[3] = test system: Human immunodeficiency virus 1; test: Antiviral activity against HIV1 harboring reverse transcriptase E138K mutant infected in human MT4 cells assessed as reduction in virus-induced cytopathic effect after 5 days by MTT assay; assay type: functional, organism-based; details: Human immunodeficiency virus 1, MT4, 120 h
[4] = test system: Human immunodeficiency virus 1; test: Antiviral activity against wild type HIV1 3B infected in human MT4 cells assessed as reduction in virus-induced cytopathic effect after 5 days by MTT assay; assay type: functional, organism-based; details: Human immunodeficiency virus 1, 3B, MT4, 120 h
[5] = Sub-acute toxicity in Kunming mouse assessed as proximal convoluted tubule edema in kidney at 50 mg/kg/day, po administered for 2 weeks by hematoxylin and eosin staining-based assay; assay type: organism-based; details: in vivo, 336 h; procedure, shortened: as §1
[6] = Aqueous solubility of the compound in FASSIF by HPLC analysis; assay type: physicochemical; details: simulated gi fluid
Procedure, shortened: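 Solubility read by HPLC in fasted state simulated intestinal fluid (FaSSIF).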

[7] = test system: Human immunodeficiency virus 1; test: Antiviral activity against HIV1 harboring reverse transcriptase F227L/V106A double mutant infected in human MT4 cells assessed as reduction in virus-induced cytopathic effect after 5 days by MTT assay; assay type: functional, organism-based; details: Human immunodeficiency virus 1, MT4, 120 h
[8] = Aqueous solubility of the compound at pH at 7.4 by HPLC analysis; assay type: physicochemical; details: buffer, pH 7.4
Procedure, shortened: (§2)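 Aqueous solubility read by HPLC in buffer at pH 2.0, 7.0 or 7.4.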

[9] = Aqueous solubility of the compound at pH at 7 by HPLC analysis; assay type: physicochemical; details: buffer, pH 7; procedure, shortened: as §2
[10] = test system: Human immunodeficiency virus 1; test: Antiviral activity against HIV1 RES056 infected in human MT4 cells assessed as reduction in virus-induced cytopathic effect after 5 days by MTT assay; assay type: functional, organism-based; details: Human immunodeficiency virus 1, RES056, MT4, 120 h
[11] = test system: Human immunodeficiency virus 1; test: Antiviral activity against HIV1 harboring reverse transcriptase L100I mutant infected in human MT4 cells assessed as reduction in virus-induced cytopathic effect after 5 days by MTT assay; assay type: functional, organism-based; details: Human immunodeficiency virus 1, MT4, 120 h
[12] = Sub-acute toxicity in Kunming mouse assessed as alveolar interstitial thickening at 50 mg/kg/day, po administered for 2 weeks by hematoxylin and eosin staining-based assay; assay type: organism-based; details: in vivo, 336 h; procedure, shortened: as §1
[13] = test system: Human immunodeficiency virus 1; test: Resistance factor, ratio of EC50 for HIV1 harboring reverse transcriptase K103N mutant to EC50 for wild type HIV1; assay type: functional
Procedure, shortened: (§3)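 The resistance factor is the EC50 against the mutant strain divided by the EC50 against wild-type HIV-1. Both were measured in MT-4 cells by MTT read-out of protection from virus-induced cytopathicity.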

[14] = test system: Human immunodeficiency virus 1; test: Resistance factor, ratio of EC50 for HIV1 harboring reverse transcriptase F227L/V106A double mutant to EC50 for wild type HIV1; assay type: functional; procedure, shortened: as §3
[15] = test system: Human immunodeficiency virus 1; test: Resistance factor, ratio of EC50 for HIV1 harboring reverse transcriptase E138K mutant to EC50 for wild type HIV1; assay type: functional; procedure, shortened: as §3
[16] = Aqueous solubility of the compound at pH at 2 by HPLC analysis; assay type: physicochemical; details: buffer, pH 2; procedure, shortened: as §2
[17] = test system: Human immunodeficiency virus 1; test: Antiviral activity against HIV1 harboring reverse transcriptase K103N mutant infected in human MT4 cells assessed as reduction in virus-induced cytopathic effect after 5 days by MTT assay; assay type: functional, organism-based; details: Human immunodeficiency virus 1, MT4, 120 h
[18] = Selectivity ratio of CC50 for human MT4 cells to EC50 for HIV1 harboring reverse transcriptase L100I mutant infected in human MT4 cells; assay type: toxicity, cell-based; details: read-out: Ratio CC50/EC50
[19] = Selectivity ratio of CC50 for human MT4 cells to EC50 for HIV1 RES056 infected in human MT4 cells; assay type: toxicity, cell-based; details: read-out: Ratio CC50/EC50
[20] = Selectivity ratio of CC50 for human MT4 cells to EC50 for HIV1 harboring reverse transcriptase E138K mutant infected in human MT4 cells; assay type: toxicity, cell-based; details: read-out: Ratio CC50/EC50
[21] = test system: Human immunodeficiency virus 1; test: Resistance factor, ratio of EC50 for HIV1 harboring reverse transcriptase Y181C mutant to EC50 for wild type HIV1; assay type: functional; procedure, shortened: as §3
[22] = test system: Human immunodeficiency virus 1; test: Resistance factor, ratio of EC50 for HIV1 harboring reverse transcriptase Y188L mutant to EC50 for wild type HIV1; assay type: functional; procedure, shortened: as §3
[23] = test system: Human immunodeficiency virus 2; test: Antiviral activity against HIV2 ROD infected in human MT4 cells assessed as reduction in virus-induced cytopathic effect after 5 days by MTT assay; details: Human immunodeficiency virus 2, ISOLATE ROD, MT4, 120 h
[24] = Selectivity ratio of CC50 for human MT4 cells to EC50 for HIV1 3B infected in human MT4 cells; assay type: toxicity, cell-based; details: read-out: Ratio CC50/EC50
[25] = Selectivity ratio of CC50 for human MT4 cells to EC50 for HIV1 harboring reverse transcriptase F227L/V106A double mutant infected in human MT4 cells; assay type: toxicity, cell-based; details: read-out: Ratio CC50/EC50
[26] = test system: Human immunodeficiency virus 1; test: Antiviral activity against HIV1 harboring reverse transcriptase Y188L mutant infected in human MT4 cells assessed as reduction in virus-induced cytopathic effect after 5 days by MTT assay; assay type: functional, organism-based; details: Human immunodeficiency virus 1, MT4, 120 h
[27] = Selectivity ratio of CC50 for human MT4 cells to EC50 for HIV1 harboring reverse transcriptase Y188L mutant infected in human MT4 cells; assay type: toxicity, cell-based; details: read-out: Ratio CC50/EC50
[28] = Selectivity ratio of CC50 for human MT4 cells to EC50 for HIV1 harboring reverse transcriptase K103N mutant infected in human MT4 cells; assay type: toxicity, cell-based; details: read-out: Ratio CC50/EC50
[29] = Selectivity ratio of CC50 for human MT4 cells to EC50 for HIV1 harboring reverse transcriptase Y181C mutant infected in human MT4 cells; assay type: toxicity, cell-based; details: read-out: Ratio CC50/EC50
[30] = biological target: Human immunodeficiency virus type 1 reverse transcriptase (Human immunodeficiency virus 1, UniProt Q72547); test: Inhibition of recombinant HIV1 reverse transcriptase using (DIG)-dUTP and biotin-labeled dNTPs as substrate after 1 hr by ELISA
[31] = test system: Human immunodeficiency virus 1; test: Resistance factor, ratio of EC50 for HIV1 harboring reverse transcriptase L100I mutant to EC50 for wild type HIV1; assay type: functional; procedure, shortened: as §3
MT4 = test: (§4) Cytotoxicity against human MT4 cells after 5 days by MTT assay; assay type: cell-based; details: mt4, 120 h
[32] = as §4; assay type: cell-based; details: MT4 cells
[33] = Protein binding in rat plasma assessed as recovery rate at 1 uM after 5 hrs by LC/MS analysis; assay type: ADME, cell-free
Procedure, shortened: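 Equilibrium dialysis against plasma proteins: human plasma for line 1, Wistar rat plasma for line 2. Reference drug tested at 1 μM. Recovery rate reported alongside percent protein-binding rate.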

SMILES: Cc1cc(C#N)cc(C)c1Oc1nc(Nc2ccc(C#N)cc2)nc(N)c1Br [ETRAVIRINE]
- pEC50 [1]: 7.84
- Activity [2]: Toxic
- pEC50 [3]: 8.01
- pEC50 [4]: 8.29
- Activity [5]: Toxic
- solubility [6]: 13.2 µg/mL (≈ 30.3 µM)
- pEC50 [7]: 7.71
- solubility ([8]; read-out: solubility): < 1 µg/mL
- solubility ([9]; read-out: solubility): < 1 µg/mL
- pEC50 [10]: 7.34
- pEC50 [11]: 8.22
- Activity [12]: Toxic

SMILES: Cc1cc(C#N)cc(C)c1Oc1nc(NC2CCN(Cc3ccc(S(N)(=O)=O)cc3)CC2)nc2c1COC2
- pEC50 [1]: 8.27
- pEC50 [3]: 8.10
- Ratio EC50 [13]: 1
- pEC50 [4]: 8.55
- Ratio EC50 [14]: 4.2
- Ratio EC50 [15]: 2.7
- solubility [16]: 174 µg/mL (≈ 325 µM)
- pEC50 [17]: 8.54
- selectivity ratio [18]: 8940
- selectivity ratio [19]: 725
- selectivity ratio [20]: 3470
- Ratio EC50 [21]: 1.9
- Ratio EC50 [22]: 5.3
- solubility [6]: 8.42 µg/mL (≈ 15.7 µM)
- pEC50 [23]: ≤ 5.08
- selectivity ratio [24]: 9520
- selectivity ratio [25]: 2270
- pEC50 [7]: 7.90
- solubility [8]: 5.68 µg/mL (≈ 10.6 µM)
- solubility [9]: 10.3 µg/mL (≈ 19.3 µM)
- pEC50 [10]: 7.42
- pEC50 [26]: 7.82
- selectivity ratio [27]: 1810
- pEC50 [11]: 8.52
- selectivity ratio [28]: 9220
- selectivity ratio [29]: 5090
- pIC50 [30]: 6.96
- Ratio EC50 [31]: 1.1
- CC50 (MT4): 27500 nM

SMILES: Cc1cc(C#N)cc(C)c1Oc1nc(NC2CCN(Cc3cccc(C(N)=O)c3)CC2)nc2c1SCCC2
- pEC50 [4]: 8.29
- selectivity ratio [19]: 5.5
- pEC50 [23]: < 5.24
- selectivity ratio [24]: 1140
- pEC50 [10]: 5.98
- CC50 at 120 h [32]: 5800 nM

SMILES: CC(=O)CC(c1ccccc1)c1c(O)c2ccccc2oc1=O (stereo not drawn) [WARFARIN]
- Drug recovery [33]: 107%
